The structures appear in SMILES notation. The source made the active and inactive calls. The calls are words filed in the database; no cut-off is given here. Bounds are passed on as bounds.

In assay [1] the test system is NCI-H226. The assay is described as follows: Antiproliferative activity against human NCI-H226 cells incubated for 120 hrs by Celltiter-glo luminescent assay. The assay is classed as functional, cell-based. To be noted: NCI-H226, 120 h. The essentials:
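5-day exposure of NF2-deficient NCI-H226 cells to compounds at a range of concentrations; IC50 taken as mean ± SEM of four independent replicates.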

For assay [2], the target named is T1, Protein cereblon-TEAD (Homo sapiens) (UniProt P28347+Q96SW2+Q15561+Q15562+Q99594). The assay is described as follows: Protac activity at CRBN/TEAD in human NCI-H226 cells at 1 to 10 uM incubated for 24 hrs by Western blot analysis. The assay is classed as cell-based. To be noted: dose 1-10 µM. The essentials: (§1)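 NCI-H226 cells exposed 24 h to 0.1, 1 or 10 μM compound. TEAD detected with pan-TEAD antibody by Western blot and quantified as percent degradation. Mean ± SEM of three independent replicates.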
T1 sequence (Q15562 whole entry partner): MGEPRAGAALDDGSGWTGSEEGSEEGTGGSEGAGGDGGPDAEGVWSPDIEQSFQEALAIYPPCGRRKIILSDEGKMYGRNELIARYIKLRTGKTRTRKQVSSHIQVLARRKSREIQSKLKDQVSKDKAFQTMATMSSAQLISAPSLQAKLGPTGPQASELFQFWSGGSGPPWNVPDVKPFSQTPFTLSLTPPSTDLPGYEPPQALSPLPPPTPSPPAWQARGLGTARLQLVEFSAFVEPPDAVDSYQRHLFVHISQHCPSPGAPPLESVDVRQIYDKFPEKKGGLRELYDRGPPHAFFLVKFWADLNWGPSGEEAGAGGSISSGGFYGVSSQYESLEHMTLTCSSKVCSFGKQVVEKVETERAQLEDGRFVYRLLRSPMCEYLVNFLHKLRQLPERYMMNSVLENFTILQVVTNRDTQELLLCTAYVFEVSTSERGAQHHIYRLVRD
T1 sequence (Q96SW2 whole entry partner): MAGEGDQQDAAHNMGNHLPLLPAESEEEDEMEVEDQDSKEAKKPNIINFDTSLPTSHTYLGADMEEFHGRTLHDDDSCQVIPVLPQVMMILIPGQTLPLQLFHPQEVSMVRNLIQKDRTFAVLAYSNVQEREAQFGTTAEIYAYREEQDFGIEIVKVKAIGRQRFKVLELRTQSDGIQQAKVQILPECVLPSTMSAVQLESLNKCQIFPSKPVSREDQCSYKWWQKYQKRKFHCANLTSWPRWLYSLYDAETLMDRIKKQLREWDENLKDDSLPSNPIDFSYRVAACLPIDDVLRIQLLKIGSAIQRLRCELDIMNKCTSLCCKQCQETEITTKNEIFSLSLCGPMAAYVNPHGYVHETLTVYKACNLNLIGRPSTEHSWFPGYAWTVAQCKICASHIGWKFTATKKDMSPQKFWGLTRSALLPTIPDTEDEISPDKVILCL
T1 sequence (Q99594 2-435 partner limits assumed): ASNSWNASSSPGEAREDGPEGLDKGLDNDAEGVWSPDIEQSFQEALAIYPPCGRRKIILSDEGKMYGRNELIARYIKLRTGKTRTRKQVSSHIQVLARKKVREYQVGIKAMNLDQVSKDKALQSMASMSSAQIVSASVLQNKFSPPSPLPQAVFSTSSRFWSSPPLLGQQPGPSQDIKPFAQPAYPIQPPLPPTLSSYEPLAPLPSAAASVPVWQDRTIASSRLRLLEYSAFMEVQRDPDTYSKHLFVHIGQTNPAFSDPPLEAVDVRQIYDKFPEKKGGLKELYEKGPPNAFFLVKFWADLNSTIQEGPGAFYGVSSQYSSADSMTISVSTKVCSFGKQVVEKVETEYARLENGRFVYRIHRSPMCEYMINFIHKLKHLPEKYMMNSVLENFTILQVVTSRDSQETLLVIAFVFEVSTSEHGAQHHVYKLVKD
T1 sequence (P28347 whole entry): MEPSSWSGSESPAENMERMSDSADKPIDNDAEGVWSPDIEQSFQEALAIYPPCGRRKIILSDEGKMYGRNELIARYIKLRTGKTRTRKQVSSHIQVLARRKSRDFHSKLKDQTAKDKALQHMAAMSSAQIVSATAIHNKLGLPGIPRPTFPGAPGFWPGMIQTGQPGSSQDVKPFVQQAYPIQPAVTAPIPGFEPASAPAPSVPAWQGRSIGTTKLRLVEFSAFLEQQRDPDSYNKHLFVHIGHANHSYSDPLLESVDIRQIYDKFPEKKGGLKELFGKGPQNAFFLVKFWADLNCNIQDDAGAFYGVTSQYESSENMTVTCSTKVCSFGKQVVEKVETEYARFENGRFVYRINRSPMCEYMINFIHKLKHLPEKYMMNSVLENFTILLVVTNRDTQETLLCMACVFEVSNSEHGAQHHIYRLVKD
T1 sequence (Q15561 whole entry partner): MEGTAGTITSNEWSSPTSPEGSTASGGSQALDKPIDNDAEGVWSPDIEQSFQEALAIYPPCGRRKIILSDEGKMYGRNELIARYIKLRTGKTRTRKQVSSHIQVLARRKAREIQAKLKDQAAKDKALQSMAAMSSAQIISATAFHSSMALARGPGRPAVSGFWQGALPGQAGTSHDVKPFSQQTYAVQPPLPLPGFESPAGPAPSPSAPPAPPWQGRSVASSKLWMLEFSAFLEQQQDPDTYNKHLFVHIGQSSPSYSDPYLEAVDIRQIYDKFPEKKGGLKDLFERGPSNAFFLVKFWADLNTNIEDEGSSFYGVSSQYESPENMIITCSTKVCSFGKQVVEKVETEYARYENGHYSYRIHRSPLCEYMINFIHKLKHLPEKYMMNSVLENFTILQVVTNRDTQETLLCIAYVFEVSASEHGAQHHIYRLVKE

Assay [3] has as its system NCI-H2452. The experiment in a line: Antiproliferative activity against human NCI-H2452 cells incubated for 120 hrs by Celltiter-glo luminescent assay. Type of assay: functional, cell-based. To be noted: NCI-H2452, 120 h. The essentials: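 NCI-H2452 cells (wild-type NF2) exposed to compound over a concentration range; IC50 estimated from the dose-response.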
Assay [4] concerns the target T1, Protein cereblon-TEAD (Homo sapiens). The experiment in a line: Protac activity at CRBN/TEAD in human NCI-H226 cells at 0.1 uM incubated for 24 hrs by Western blot analysis. The assay is classed as cell-based. A digest of the protocol:
as §1

Assay [5] addresses Protein cereblon-TEAD. The assay is described as follows: Protac activity at CRBN/TEAD in human NCI-H226 cells incubated for 24 hrs by Western blot analysis. Type of assay: cell-based. The essentials: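 NCI-H226 cells exposed 24 h to compound across a broad concentration range. Pan-TEAD Western blot quantified; DC50 (half-maximal degradation concentration) derived. Mean ± SEM of three independent replicates.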

For assay [6], the target named is T1, Protein cereblon-TEAD (Homo sapiens). The experiment in a line: Protac activity at CRBN/TEAD in human NCI-H226 cells at 1 uM incubated for 10 to 24 hrs by Western blot analysis. The assay is classed as cell-based. The conditions noted are these: time 10-24 hrs. The essentials: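 Time course in NCI-H226 cells: 1 μM compound for 1 to 24 h, pan-TEAD Western blot quantified. Mean ± SEM of three independent replicates.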

The target is the same in assay [7]. The experiment in a line: Protac activity at CRBN/TEAD in human NCI-H226 cells at 1 uM preincubated with VT107 for 1 hr followed by compound addition and measured after 8 hrs by Western blot analysis. Type of assay: cell-based. The essentials: (§2)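 Rescue design: NCI-H226 cells pretreated 1 h with BafA1, MG132, thalidomide or VT107, then cotreated 8 h with compound. Protein levels measured by Western blot.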

Assay [8] has the same target. The assay is described as follows: Protac activity at CRBN/TEAD in human NCI-H226 cells at 1 uM preincubated with thalidomide for 1 hr followed by compound addition and measured after 8 hrs by Western blot analysis. Type of assay: cell-based. A digest of the protocol:
as §2

The target is the same in assay [9]. The assay is described as follows: Protac activity at CRBN/TEAD in human NCI-H226 cells at 1 uM preincubated with MG132 for 1 hr followed by compound addition and measured after 8 hrs by Western blot analysis. Type of assay: cell-based. A digest of the protocol:
as §2

Assay [10] shares this target. The experiment in a line: Protac activity at CRBN/TEAD in human NCI-H226 cells at 1 uM preincubated with BafA1 for 1 hr followed by compound addition and measured after 8 hrs by Western blot analysis. The assay is classed as cell-based. The essentials:
as §2

Assay [11] has as its system NCI-H226. The assay is described as follows: Downregulation of CYR61 gene expression in human NCI-H226 cells incubated for 8 hrs by RT-qPCR analysis. To be noted: dose 0.5-1 µM. The assay is classed as functional, cell-based. A digest of the protocol:
(§3)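 NCI-H226 cells exposed to 0.5 or 1 μM compound for 8 h. Transcript levels measured by qPCR. Mean ± SEM of three independent replicates.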

Assay [12] concerns NCI-H226. The experiment in a line: Downregulation of IGFBP3 gene expression in human NCI-H226 cells incubated for 8 hrs by RT-qPCR analysis. Type of assay: functional, cell-based. The conditions noted are these: dose 0.5-1 µM. The essentials:
as §3

The subject of assay [13] is NCI-H226. The assay is described as follows: Downregulation of AMOTL2 gene expression in human NCI-H226 cells incubated for 8 hrs by RT-qPCR analysis. The assay is classed as functional, cell-based. The conditions noted are these: dose 0.5-1 µM. A digest of the protocol:
as §3

For assay [14], the system named is NCI-H226. The experiment in a line: Downregulation of CTGF gene expression in human NCI-H226 cells incubated for 8 hrs by RT-qPCR analysis. The conditions noted are these: dose 0.5-1 µM. Type of assay: functional, cell-based. A digest of the protocol:
as §3

Assay [15] deals with NCI-H226. The assay is described as follows: Downregulation of NPPB gene expression in human NCI-H226 cells incubated for 8 hrs by RT-qPCR analysis. Type of assay: functional, cell-based. To be noted: dose 0.5-1 µM. A digest of the protocol:
as §3

Assay [16] has as its system NCI-H226. The experiment in a line: Upregulation of FBXO32 gene expression in human NCI-H226 cells incubated for 8 hrs by RT-qPCR analysis. The assay is classed as functional, cell-based. The conditions noted are these: dose 0.5-1 µM. The essentials:
as §3

Assay [17] addresses Protein cereblon/Programmed cell death protein 2 (Homo sapiens) (UniProt Q96SW2+Q16342). The experiment in a line: Protac activity at CRBN/PDCD2 in human NCI-H226 cells at 0.01 to 10 uM incubated for 24 hrs by Western blot analysis. The assay is classed as cell-based. To be noted: dose 0.01-10 µM. The essentials:
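PDCD2 degradation in NCI-H226 cells after 24 h with compound at 0.01, 0.1, 1 and 10 μM, assessed by Western blot.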

The target in assay [18] is Protein cereblon/Transcriptional enhancer factor TEF-4 (Homo sapiens, UniProt Q96SW2+Q15562). The experiment in a line: Protac activity at CRBN (unknown origin) /Flag-tagged TEAD2 (unknown origin) transfected in HEK293T cells pretreated with cycloheximide for 2 hrs followed by compound addition and measured after 24 hrs by Western blot analysis. Type of assay: cell-based. A digest of the protocol: (§4)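 293T cells transfected separately with Flag-TEAD1, -2, -3 or -4. Pretreated 2 h with 200 μg/mL cycloheximide, then 24 h with compound at a series of concentrations. Isoform detected by anti-Flag Western blot and quantified. DC50 or maximal degradation derived. Mean ± SEM of three independent replicates.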
Protein cereblon/Transcriptional enhancer factor TEF-4, sequence (Q96SW2 whole entry, canonical isoform): as the sequence (Q96SW2 whole entry partner) above
Protein cereblon/Transcriptional enhancer factor TEF-4, sequence (Q15562 whole entry, canonical isoform): as the sequence (Q15562 whole entry partner) above

The target in assay [19] is Protein cereblon/Transcriptional enhancer factor TEF-1 (Homo sapiens) (UniProt P28347+Q96SW2). The assay is described as follows: Protac activity at CRBN (unknown origin) /Flag-tagged TEAD1 (unknown origin) transfected in HEK293T cells at 9.75 to 1000 nM pretreated with cycloheximide for 2 hrs followed by compound addition and measured after 24 hrs by Western blot analysis. Type of assay: cell-based. To be noted: dose 9.75-1000 nM. A digest of the protocol:
as §4

For assay [20], the target named is Protein cereblon/Transcriptional enhancer factor TEF-5 (Homo sapiens) (UniProt Q96SW2+Q99594). The assay is described as follows: Protac activity at CRBN (unknown origin) /Flag-tagged TEAD3 (unknown origin) transfected in HEK293T cells at 9.75 to 1000 nM pretreated with cycloheximide for 2 hrs followed by compound addition and measured after 24 hrs by Western blot analysis. The assay is classed as cell-based. To be noted: dose 9.75-1000 nM. The essentials:
as §4

Assay [21] concerns the target Protein cereblon/Transcriptional enhancer factor TEF-3 (Homo sapiens) (UniProt Q96SW2+Q15561). The assay is described as follows: Protac activity at CRBN (unknown origin) /Flag-tagged TEAD4 (unknown origin) transfected in HEK293T cells at 9.75 to 1000 nM pretreated with cycloheximide for 2 hrs followed by compound addition and measured after 24 hrs by Western blot analysis. To be noted: dose 9.75-1000 nM. Type of assay: cell-based. The essentials:
as §4

Protein cereblon/Programmed cell death protein 2 (Homo sapiens), sequence (Q16342 whole entry, looked up): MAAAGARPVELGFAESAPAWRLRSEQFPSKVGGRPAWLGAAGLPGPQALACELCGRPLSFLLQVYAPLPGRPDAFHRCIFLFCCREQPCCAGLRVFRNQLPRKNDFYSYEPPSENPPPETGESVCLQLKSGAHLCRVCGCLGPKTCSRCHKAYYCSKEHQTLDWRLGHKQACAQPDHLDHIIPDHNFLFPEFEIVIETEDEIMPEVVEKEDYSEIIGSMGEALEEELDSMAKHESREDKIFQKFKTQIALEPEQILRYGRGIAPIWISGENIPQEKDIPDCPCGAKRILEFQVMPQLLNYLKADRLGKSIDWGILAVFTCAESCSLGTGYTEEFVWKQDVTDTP
Protein cereblon/Programmed cell death protein 2 (Homo sapiens), sequence (Q96SW2 whole entry, looked up): as the sequence (Q96SW2 whole entry partner) above
Protein cereblon/Transcriptional enhancer factor TEF-1 (Homo sapiens), sequence (P28347 whole entry, looked up): as the sequence (P28347 whole entry) above
Protein cereblon/Transcriptional enhancer factor TEF-1 (Homo sapiens), sequence (Q96SW2 whole entry, looked up): as the sequence (Q96SW2 whole entry partner) above
Protein cereblon/Transcriptional enhancer factor TEF-5 (Homo sapiens), sequence (Q96SW2 whole entry, looked up): as the sequence (Q96SW2 whole entry partner) above
Protein cereblon/Transcriptional enhancer factor TEF-5 (Homo sapiens), sequence (Q99594 whole entry, looked up): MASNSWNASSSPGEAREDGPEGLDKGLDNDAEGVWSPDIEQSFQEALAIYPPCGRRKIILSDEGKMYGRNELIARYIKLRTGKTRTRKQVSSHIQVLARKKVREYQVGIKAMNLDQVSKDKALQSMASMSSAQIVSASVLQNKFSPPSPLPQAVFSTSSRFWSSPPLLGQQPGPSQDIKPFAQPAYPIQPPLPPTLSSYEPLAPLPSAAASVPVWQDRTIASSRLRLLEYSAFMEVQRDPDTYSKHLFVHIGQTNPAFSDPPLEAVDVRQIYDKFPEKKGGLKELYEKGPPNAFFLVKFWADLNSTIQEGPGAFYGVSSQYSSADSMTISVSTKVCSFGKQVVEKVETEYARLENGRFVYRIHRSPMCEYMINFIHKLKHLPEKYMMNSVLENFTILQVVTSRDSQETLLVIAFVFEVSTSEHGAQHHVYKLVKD
Protein cereblon/Transcriptional enhancer factor TEF-3 (Homo sapiens), sequence (Q15561 whole entry, looked up): as the sequence (Q15561 whole entry partner) above
Protein cereblon/Transcriptional enhancer factor TEF-3 (Homo sapiens), sequence (Q96SW2 whole entry, looked up): as the sequence (Q96SW2 whole entry partner) above

The compound `C[C@H](NC(=O)c1ccc2c(-c3ccc(C(F)(F)F)cc3)cccc2c1)c1cccc(NCCCCCCCNc2cccc3c2C(=O)N(C2CCC(=O)NC2=O)C3=O)n1` (some centres undefined) returned an IC50 in assay [1] of 2650 nM.
With `C[C@H](NC(=O)c1ccc2c(-c3ccc(C(F)(F)F)cc3)cccc2c1)c1cccc(NCCOCCNc2ccc3c(c2)C(=O)N(C2CCC(=O)NC2=O)C3=O)n1` (some centres undefined), the IC50 in [1] was 350 nM.
Compound `C[C@H](NC(=O)c1ccc2c(-c3ccc(C(F)(F)F)cc3)cccc2c1)c1cccc(NCCNc2cccc3c2C(=O)N(C2CCC(=O)NC2=O)C3=O)n1` (some centres undefined) registered an IC50 in assay [1] of 1510 nM.
For the compound `C[C@H](NC(=O)c1ccc2c(-c3ccc(C(F)(F)F)cc3)cccc2c1)c1cccc(NCCOCCNc2cccc3c2C(=O)N(C2CCC(=O)NC2=O)C3=O)n1` (some centres undefined), the IC50 in assay [1] came to 340 nM.
`C[C@H](NC(=O)c1ccc2c(-c3ccc(C(F)(F)F)cc3)cccc2c1)c1cccc(NCCCCNc2cccc3c2C(=O)N(C2CCC(=O)NC2=O)C3=O)n1` (some centres undefined) yielded an IC50 in assay [1] of 1180 nM. This IC50 is about 3.5-fold higher than that of the compound before.
`C[C@H](NC(=O)c1ccc2c(-c3ccc(C(F)(F)F)cc3)cccc2c1)c1cccc(NCCCNc2cccc3c2C(=O)N(C2CCC(=O)NC2=O)C3=O)n1` (some centres undefined) showed an IC50 in assay [1] of 940 nM.
Take `C[C@H](NC(=O)c1ccc2c(-c3ccc(C(F)(F)F)cc3)cccc2c1)c1cccc(NCCCCCCNc2cccc3c2C(=O)N(C2CCC(=O)NC2=O)C3=O)n1` (some centres undefined): in [1], 1150 nM corresponded to half-maximal inhibition (IC50).
The compound `C[C@H](NC(=O)c1ccc2c(-c3ccc(C(F)(F)F)cc3)cccc2c1)c1cccc(NCCOCCOCCOCCNc2ccc3c(c2)C(=O)N(C2CCC(=O)NC2=O)C3=O)n1` (some centres undefined) had an IC50 in assay [1] of 230 nM. The outcome in [2] was Active.
Consider `C[C@H](NC(=O)c1ccc2c(-c3ccc(C(F)(F)F)cc3)cccc2c1)c1cccc(NCCOCCOCCNc2ccc3c(c2)C(=O)N(C2CCC(=O)NC2=O)C3=O)n1` (some centres undefined), for which the IC50 in assay [1] is 210 nM; in [3], above 10000 nM. In addition, the result in [2], in assay [6], in assay [10], in [11], in assay [12] and in assay [13] was Active. The outcome in [14], in assay [15] and in [16] was Active. The compound also had an Activity in assay [4] of 42.4%. In addition, the DC50 was 32.7 nM in [5] and 54.1 nM in [18]. Moreover, the outcome in assay [7], in [8], in assay [9], in assay [17], in assay [20] and in assay [21] was inactive. Moreover, the Emax in assay [19] turned out to be 40%.
The compound `C[C@H](NC(=O)c1ccc2c(-c3ccc(C(F)(F)F)cc3)cccc2c1)c1cccc(NCCCCCNc2cccc3c2C(=O)N(C2CCC(=O)NC2=O)C3=O)n1` (some centres undefined) displayed an IC50 in assay [1] of 810 nM.
On the same count and under the same terms, for `C[C@H](NC(=O)c1ccc2c(-c3ccc(C(F)(F)F)cc3)cccc2c1)c1cccc(N)n1` the value was 30 nM.
`C[C@H](NC(=O)c1ccc2c(-c3ccc(C(F)(F)F)cc3)cccc2c1)c1cccc(NCCCCCCCCNc2cccc3c2C(=O)N(C2CCC(=O)NC2=O)C3=O)n1` (some centres undefined) came in with an IC50 in assay [1] of 5110 nM.
As to `C[C@H](NC(=O)c1ccc2c(-c3ccc(C(F)(F)F)cc3)cccc2c1)c1cccc(NCCOCCOCCOCCNc2cccc3c2C(=O)N(C2CCC(=O)NC2=O)C3=O)n1` (some centres undefined), the IC50 in assay [1] turned out to be 260 nM. The result in assay [2] was Active. Besides, in assay [4], the Activity was found to be 45.1%. In assay [5], this compound registered a DC50 of 39.7 nM.
For `C[C@H](NC(=O)c1ccc2c(-c3ccc(C(F)(F)F)cc3)cccc2c1)c1cccc(NCCOCCOCCNc2cccc3c2C(=O)N(C2CCC(=O)NC2=O)C3=O)n1` (some centres undefined), the IC50 in assay [1] was found to be 290 nM. Besides, the outcome in [2] was Active.

Source of the values: ChEMBL document CHEMBL5532683, “Design, Synthesis, and Bioevaluation of Transcriptional Enhanced Assocciated Domain (TEAD) PROTAC Degraders” (ACS Med Chem Lett, 2024).
